Values after ≈ are worked out from the molar mass of the structure shown.
Columns and labels:
Format in all cases: functional
Proteus mirabilis = assay: Antibacterial activity against Proteus mirabilis 9900 by two-fold serial dilution technique
Outline: (§1)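 MIC read as µg/mL from twofold serial dilutions of each compound in nutrient broth, tested against the named strain.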

Escherichia coli = assay: Antibacterial activity against Escherichia coli 15119 by two-fold serial dilution technique; outline: as §1
Streptococcus pneumoniae = assay: Antibacterial activity against Streptococcus pneumoniae 9585 by two-fold serial dilution technique; outline: as §1
Staphylococcus aureus [1] = assay: Antibacterial activity against penicillin-resistant Staphylococcus aureus 9606 by two-fold serial dilution technique
Outline: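 MIC (µg/mL) was determined by twofold serial dilution in nutrient broth against penicillin-resistant S. aureus 9606.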

Streptococcus pyogenes [2] = assay: Antibacterial activity against Streptococcus pyogenes 9604 by two-fold serial dilution technique; outline: as §1
Staphylococcus aureus [3] = assay: Antibacterial activity against Staphylococcus aureus 9537 by two-fold serial dilution technique; outline: as §1
Proteus vulgaris = assay: Antibacterial activity against Proteus vulgaris 9716 by two-fold serial dilution technique; outline: as §1
Streptococcus pyogenes [4] = assay: Antibacterial activity against Streptococcus pyogenes A9604 infected in mouse assessed as mouse survival administered intramuscularly at 1 hr post-infection measured for 5 days; settings: A9604, im, read-out: PD50
Outline: (§2)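 Mice were challenged intraperitoneally with about 1.3 × 10^3 S. pyogenes A9604 per mouse, diluted in brain heart infusion broth to give a uniform lethal infection. Fourfold compound dilutions were given intramuscularly or orally at 1 and 3.5 h postinfection. Survivors were followed for 5 days. PD50 is the total dose (mg/kg) protecting 50% of mice, calculated by the Spearman-Kärber method.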

Streptococcus pyogenes [5] = assay: Antibacterial activity against Streptococcus pyogenes A9604 infected in po dosed mouse assessed as mouse survival administered at 3.5 hrs post-infection measured for 5 days; settings: read-out: PD50; outline: as §2

Structure (SMILES) | MIC (Proteus mirabilis) [µg/mL] | MIC (Escherichia coli) [µg/mL] | MIC (Streptococcus pneumoniae) [µg/mL] | MIC (Staphylococcus aureus [1]) [µg/mL] | MIC (Streptococcus pyogenes [2]) [µg/mL] | MIC (Staphylococcus aureus [3]) [µg/mL] | MIC (Proteus vulgaris) [µg/mL] | ED50 (Streptococcus pyogenes [4]) [mg/kg] | ED50 (Streptococcus pyogenes [5]) [mg/kg]
CC1(C)N=C(c2ccccc2)C(=O)N1[C@@H]1C(=O)N2[C@@H]1[S@+]([O-])C(C)(C)[C@@H]2C(=O)O | > 125 | > 125 | 1 (≈ 2.48 µM) | > 125 | 1 (≈ 2.48 µM) | > 8 | > 125 | – | –
CC1(C)N[C@H](c2ccccc2)C(=O)N1[C@@H]1C(=O)N2[C@@H]1[S@+]([O-])C(C)(C)[C@@H]2C(=O)O | 1 (≈ 2.47 µM) | 8 (≈ 19.7 µM) | 0.13 (≈ 0.321 µM) | > 125 | 0.13 (≈ 0.321 µM) | 1 (≈ 2.47 µM) | 1 (≈ 2.47 µM) | 3.1 | 9.4
CC1(C)N[C@H](c2ccccc2)C(=O)N1[C@@H]1C(=O)N2[C@@H]1[S@@+]([O-])C(C)(C)[C@@H]2C(=O)O | 4 (≈ 9.86 µM) | 32 (≈ 78.9 µM) | 0.5 (≈ 1.23 µM) | > 125 | 0.5 (≈ 1.23 µM) | 4 (≈ 9.86 µM) | 4 (≈ 9.86 µM) | 9.6 | > 25
CC1(C)S[C@@H]2[C@H](N3C(=O)[C@@H](c4ccccc4)NC3(C)C)C(=O)N2[C@H]1C(=O)O [HETACILLIN] | 0.13 (≈ 0.334 µM) | 1 (≈ 2.57 µM) | 0.004 (≈ 0.0103 µM) | > 125 | 0.004 (≈ 0.0103 µM) | 0.016 (≈ 0.0411 µM) | 0.13 (≈ 0.334 µM) | 0.2 | 0.3

Source: ChEMBL document CHEMBL3244198, “Hetacillin (R)- and (S)-sulfoxides. Synthesis and structure-activity relationships” (1978)
